The values below come from ChEMBL document CHEMBL4354843, “Structure-Based Design of a Potent and Selective Covalent Inhibitor for SRC Kinase That Targets a P-Loop Cysteine” (J Med Chem, 2020).

The test system of experiment [1] is Receptor-type tyrosine-protein kinase FLT3 (Homo sapiens), P36888 [D835H]. The experiment in a line: Binding affinity to human partial length FLT3 D835H mutant (V592 to Y969 residues) expressed in bacterial expression system assessed as residual binding level at 1 uM by Kinomescan method relative to control. The essentials:
(§1)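 KinomeScan active site-directed competition binding panel (468 kinases), compound tested at 1 μM. Result expressed as remaining kinase signal versus DMSO control (percent of control).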

The target in experiment [2] is Casein kinase II subunit alpha' (Homo sapiens) (UniProt P19784). The experiment can be described thus: Binding affinity to wild-type human full length CSNK2A2 (M1 to R350 residues) expressed in mammalian expression system assessed as residual binding level at 1 uM by Kinomescan method relative to control. Put shortly: (§2)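 Active-site-directed KinomeScan competition binding panel covering 468 kinases, compound tested at 1 μM. Each readout is the kinase signal remaining with compound, expressed as a percentage of the DMSO control. […]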

Experiment [3] deals with Mitogen-activated protein kinase kinase kinase kinase 3 (Homo sapiens) (UniProt Q8IVH8). The experiment can be described thus: Binding affinity to wild-type human partial length MAP4K3 (M1 to D301 residues) expressed in bacterial expression system assessed as residual binding level at 1 uM by Kinomescan method relative to control.
Experiment [4] has as its target Casein kinase II subunit alpha (Homo sapiens) (UniProt P68400). The experiment can be described thus: Binding affinity to wild-type human full length CSNK2A1 (M1 to Q391 residues) expressed in mammalian expression system assessed as residual binding level at 1 uM by Kinomescan method relative to control. Put shortly:
(§3)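 KinomeScan, an active site-directed competition binding panel of 468 kinases. The test compound was at 1 μM. The readout is remaining kinase binding as a percentage of the DMSO control. Scores above 35% were treated as weak binding and not listed.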

Experiment [5] addresses LIM domain kinase 1 (Homo sapiens) (UniProt P53667). The experiment can be described thus: Binding affinity to wild-type human full length LIMK1 (M1 to D647 residues) expressed in bacterial expression system assessed as residual binding level at 1 uM by Kinomescan method relative to control. Put shortly: as §2
The target in experiment [6] is Aurora kinase A (Homo sapiens) (UniProt O14965). The experiment in a line: Binding affinity to wild-type human partial length AURKA (E122 to K401 residues) expressed in mammalian expression system assessed as residual binding level at 1 uM by Kinomescan method relative to control.
The target of experiment [7] is Dual specificity testis-specific protein kinase 1 (Homo sapiens) (UniProt Q15569). The experiment in a line: Binding affinity to wild-type human full length TESK1 (R37 to S626 residues) expressed in bacterial expression system assessed as residual binding level at 1 uM by Kinomescan method relative to control.
Experiment [8] concerns the target Fibroblast growth factor receptor 4 (Homo sapiens) (UniProt P22455). The experiment can be described thus: Binding affinity to wild-type human partial length FGFR4 (G402 to E713 residues) expressed in bacterial expression system assessed as residual binding level at 1 uM by Kinomescan method relative to control.
In experiment [9] the target is Serine/threonine-protein kinase TAO3 (Homo sapiens) (UniProt Q9H2K8). The experiment in a line: Binding affinity to wild-type human partial length TAOK3 (M1 to T316 residues) expressed in mammalian expression system assessed as residual binding level at 1 uM by Kinomescan method relative to control.
In experiment [10] the target is Serine/threonine-protein kinase PLK4 (Homo sapiens) (UniProt O00444). The experiment in a line: Binding affinity to wild-type human partial length PLK4 (M1 to S273 residues) expressed in mammalian expression system assessed as residual binding level at 1 uM by Kinomescan method relative to control.
Experiment [11] has as its target Serine/threonine-protein kinase TBK1 (Homo sapiens) (UniProt Q9UHD2). The experiment in a line: Binding affinity to wild-type human full length TBK1 (M1 to L729 residues) expressed in mammalian expression system assessed as residual binding level at 1 uM by Kinomescan method relative to control. Put shortly:
as §3

The target in experiment [12] is Serine/threonine-protein kinase Nek4 (Homo sapiens) (UniProt P51957). The experiment can be described thus: Binding affinity to wild-type human full length NEK4 (M1 to F841 residues) expressed in mammalian expression system assessed as residual binding level at 1 uM by Kinomescan method relative to control. The essentials:
as §3

The target in experiment [13] is Ribosomal protein S6 kinase alpha-4 (Homo sapiens) (UniProt O75676). The experiment can be described thus: Binding affinity to wild-type human partial length N-terminal RPS6KA4 kinase domain 1 expressed in bacterial expression system assessed as residual binding level at 1 uM by Kinomescan method relative to control.
Experiment [14] concerns the target Death-associated protein kinase 2 (Homo sapiens) (UniProt Q9UIK4). The experiment in a line: Binding affinity to wild-type human full length DAPK2 (M1 to S370 residues) expressed in bacterial expression system assessed as residual binding level at 1 uM by Kinomescan method relative to control. Put shortly: as §2
The target of experiment [15] is Phosphorylase b kinase gamma catalytic chain, skeletal muscle/heart isoform (Homo sapiens) (UniProt Q16816). The experiment can be described thus: Binding affinity to wild-type human full length PHKG1 (M1 to Y387 residues) expressed in bacterial expression system assessed as residual binding level at 1 uM by Kinomescan method relative to control. The essentials:
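Active-site-directed competition binding panel (KinomeScan) covering 468 kinases. Test agent was screened at 1 μM. The read-out is the remaining kinase signal expressed relative to a DMSO control. Scores above 35%, taken as weak binding, were not reported.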

Experiment [16] has as its system Epidermal growth factor receptor (Homo sapiens), P00533 [T790M]. The experiment in a line: Binding affinity to human partial length EGFR T790M mutant (R669 to G1022 residues) expressed in mammalian expression system assessed as residual binding level at 1 uM by Kinomescan method relative to control. The essentials: as §1
Experiment [17] addresses Tyrosine-protein kinase ITK/TSK (Homo sapiens) (UniProt Q08881). The experiment can be described thus: Binding affinity to wild-type human partial length ITK (R335 to L620 residues) expressed in bacterial expression system assessed as residual binding level at 1 uM by Kinomescan method relative to control.
The target in experiment [18] is Phosphatidylinositol 4,5-bisphosphate 3-kinase catalytic subunit beta isoform (Homo sapiens) (UniProt P42338). The experiment can be described thus: Binding affinity to wild-type human partial length PIK3CB (P118 to S1070 residues) expressed in mammalian expression system assessed as residual binding level at 1 uM by Kinomescan method relative to control.
For experiment [19], the system named is Phosphatidylinositol 4,5-bisphosphate 3-kinase catalytic subunit alpha isoform (Homo sapiens), P42336 [Q546K]. The experiment can be described thus: Binding affinity to human partial length PIK3CA Q546K mutant (R108 to N1068 residues) expressed in mammalian expression system assessed as residual binding level at 1 uM by Kinomescan method relative to control. The essentials: as §1

The target of experiment [20] is Tyrosine-protein kinase TXK (Homo sapiens) (UniProt P42681). The experiment in a line: Binding affinity to wild-type human partial length TXK (L238 to W527 residues) expressed in bacterial expression system assessed as residual binding level at 1 uM by Kinomescan method relative to control. Put shortly: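 Active site-directed competition binding panel (KinomeScan, 468 kinases). Test compound at 1 μM. Read-out is kinase binding remaining versus DMSO control, expressed as percent of control. Scores above 35% are treated as weak binding.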

Experiment [21] has as its target Casein kinase I isoform gamma-2 (Homo sapiens) (UniProt P78368). The experiment can be described thus: Binding affinity to wild-type human full length CSNK1G2 (M1 to K415 residues) expressed in bacterial expression system assessed as residual binding level at 1 uM by Kinomescan method relative to control. The essentials:
as §2

As for `C=CC(=O)Nc1ccccc1Nc1nc(Nc2ccc(N3CCN(C)CC3)cc2)ncc1C(=O)Nc1c(C)cccc1Cl`, the Activity in experiment [1] was 95%; in [2] it was 100%; in experiment [3] it was 100%; in experiment [4], 68%; in experiment [5], 100%; in experiment [6] it was 100%. For the same compound, the Activity in [7] was determined as 100%; in [8] it was 100%; in experiment [9], 100%; in experiment [10], 92%; in experiment [11], 70%; in experiment [12], 94%. Moreover, the Activity in experiment [13], in experiment [14], in experiment [15], in experiment [16], in experiment [17] and in [18] was 100% throughout. Besides, the Activity was determined as 100% in [19], 17% in [20] and 100% in [21].
